KCNQ1 block: inhibitors of human KCNQ1 channel, primary screen, cell-based, thallium flux, high-throughput | Potassium voltage-gated channel subfamily KQT member 1 (Homo sapiens), P51787 | CHO-K1 KCNQ1, FluxOR thallium flux fluorescence; active compounds read high | B-score at 10 µM | 310,000 compounds, 1.3% hits;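 active = compounds whose thallium flux B-score, printed positive for inhibition, exceeds three library SD while starting fluorescence stays within three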;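 note: channel opened by potassium depolarization with thallium stimulus after 20 min compound exposure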
KCNQ1 act: potentiators or activators of KCNQ1 channel, primary screen, cell-based, thallium flux, high-throughput. AID 2648, 2010. Potassium voltage-gated channel subfamily KQT member 1 (Homo sapiens), P51787. B-score at 10 µM. 310,000 compounds, 0.35% hits. CHO-K1 KCNQ1, thallium flux FluxOR fluorescence; active compounds read high;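 active = fluorescence ratio B-score, a plate-corrected score, at least three library SD, with initial intensity B-score within 5 SD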
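Assay system: CHO-K1 cells stably expressing KCNQ1. Medium: assay buffer for compound exposure, DMSO matched across wells. Timing: 37 °C overnight plating, 90-min dark dye load, 20-min compound pretreatment. Signal: kinetic FluxOR fluorescence, 10 s baseline plus 110 s post-stimulus.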
KCNK9 inh: KCNK9 potassium channel inhibitors, primary screen, HEK293 cells, thallium flux. 310,000 compounds, 1.2% hits. FluxOR thallium flux fluorescence; active compounds read low. B-score at 10 µM;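 active = ratio B-score over 3 SD below the library mean, with starting fluorescence within 5 SD of its mean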;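 note: negative B-score means less thallium flux so channel inhibition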
Target sequence (Q9NPC2 whole entry, looked up): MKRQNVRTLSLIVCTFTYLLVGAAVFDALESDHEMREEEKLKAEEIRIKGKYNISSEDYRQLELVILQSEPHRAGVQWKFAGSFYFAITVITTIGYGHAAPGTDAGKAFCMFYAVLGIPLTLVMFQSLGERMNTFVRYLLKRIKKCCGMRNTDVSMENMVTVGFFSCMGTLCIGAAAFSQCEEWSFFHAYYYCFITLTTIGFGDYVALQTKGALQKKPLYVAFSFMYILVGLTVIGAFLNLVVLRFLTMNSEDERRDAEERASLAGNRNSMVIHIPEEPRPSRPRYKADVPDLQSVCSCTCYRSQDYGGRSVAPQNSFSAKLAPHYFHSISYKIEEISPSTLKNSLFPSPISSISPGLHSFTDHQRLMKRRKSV
hERG rescue: hERG rescue from dofetilide block, primary screen, cell-based, CHO-hERG, FluxOR thallium flux, dofetilide IC70 | dofetilide IC70 present | 310,000 compounds, 0.51% hits | activation (rescue from dofetilide block), less the hit threshold, % at 10 µM | Voltage-gated inwardly rectifying potassium channel KCNH2 (Homo sapiens), Q12809;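 active = activation above the mean of controls blocked by dofetilide plus 5 SD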;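 note: thallium influx through hERG after potassium depolarization seen as dye fluorescence rise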
KCNK3 inh: human KCNK3 channel inhibitors, primary screen, CHO cells, FluxOR thallium flux, B-score; B-score at 10 µM; 340,000 compounds, 0.84% hits; AID 602410, 2012; FluxOR fluorescence; active compounds read low; Potassium channel subfamily K member 3 (Homo sapiens), O14649;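 active = B-score under library mean minus 4 SD, starting fluorescence ratio at most library mean plus 5 SD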;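 note: more negative B-score means stronger inhibition of thallium flux through KCNK3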
KCNK9 inh conf: KCNK9 potassium channel inhibitors, confirmation, HEK293 cells, thallium flux, duplicate; shares compounds with KCNK9 inh; 4,900 compounds, 43% hits; FluxOR thallium flux fluorescence; inhibition, % at 10 µM;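 active = thallium signal inhibited by more than 5 SD of the compound-free buffer control wells, on both duplicate plates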
Kir21 sel: mouse Kir2.1 channel inhibition, confirmation, selectivity assay for KCNK9 modulator project, cell-based, HEK293, thallium flux; Kir2.1 cells, FluxOR thallium flux fluorescence; AID 492993, 2010; shares compounds with KCNK9 inh; 4,900 compounds, 4% hits; inhibition, % at 10 µM;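 active = thallium signal drop more than 5 SD beyond the mean of the no-compound control wells, seen in both duplicate plates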;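 note: signal is fluorescence rise after thallium addition divided by baseline fluorescence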
HEK293 Tl ctr: thallium flux in non-induced HEK293 cells, confirmation, counter-screen for KCNK9 inhibitor project, cell-based, second counter screen, non-induced KCNK9-HEK293 | shares compounds with KCNK9 inh | FluxOR thallium flux | inhibition, % at 10 µM | 4,900 compounds, 40% hits | AID 492997, 2010;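 active = thallium signal drop beyond 5 SD of the untreated control mean, on both duplicate plates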
Numbers stand for hits; - = inactive; . = no result shown. Sampled rows, rich in hits. Any-hit rate of the full collection: about 3.1%.

SMILES	KCNQ1 block	KCNQ1 act	KCNK9 inh	hERG rescue	KCNK3 inh	KCNK9 inh conf	Kir21 sel	HEK293 Tl ctr
COc1ccccc1C(=O)Oc1ccc(C(C)C)cc1	-	-	-	-	-	-	-	30%
Cc1ccc(NC(=O)COC(=O)CC2SC(N3CCCC3)=NC2=O)cc1 (configuration not stated)	.	.	.	.	-	.	.	.
COc1cc(/C=C/C(=O)c2ccc(NS(=O)(=O)c3ccc(C)cc3)cc2)ccc1OC(F)F	-	-	-	-	-	-	-	-
CC(c1cccs1)N(C(=O)Nc1ccccc1)C1CCCCC1 (configuration not stated)	-	-	-	-	-	-	-	-
CCOC(=O)c1cc2c(=O)n3cccc(C)c3nc2n(Cc2ccco2)c1=NC(=O)c1cccnc1	.	.	.	.	-	.	.	.
CCc1ccc(CN2C(=O)c3ccccc3C2C(=O)NC(C)CC)cc1 (configuration not stated)	-	-	-	-	-	.	.	.
CC(C)c1ccc(S(=O)(=O)/N=C2\C=C(NS(=O)(=O)c3ccccc3)C(=O)c3ccccc32)cc1	18	-	-9.4	-	-	32%	-	32%
O=C(Nc1cc(S(=O)(=O)N2CCOCC2)ccc1Cl)C(=O)c1c(-c2ccccc2)cc2ccccn12	-	-	-8.2	-	-	-	-	-
CCOc1c(C)cnc2c1c(=O)n(Cc1cccc(Cl)c1)c(=O)n2C	-	-	-	-	-	.	.	.
CC(=O)OC(C)=O	.	.	.	.	-	.	.	.
O=C(NCCc1ccccc1)c1ccc(NCC2CCCO2)c([N+](=O)[O-])c1 (configuration not stated)	-	-	-	-	-	.	.	.
c1ccc(-c2csc3ncnc(N4CCc5ccccc5C4)c23)cc1	-	-	-11	-	-	55%	-	38%
COc1ccc(NS(=O)(=O)N2CCOCC2)cc1	-	-	-	-	-	.	.	.
Cc1cc(NC(=O)c2cc(-c3cccs3)nc3ccccc23)no1	-	-	-9.63	-	-	37.5%	-	-
O=C(CSc1ccc(Br)c2cccc(Cl)c12)Nc1ccc(S(=O)(=O)Nc2nccs2)cc1	-	-	-	-	-	-	-	-
COc1ccc(OC)c(Nc2cc(-c3ccccc3)nc(N)n2)c1	-	-	-8.2	-	.	32%	-	-
Cc1nc2c(C(=O)N3CCCC3)cnn2c(C)c1Cc1c(F)cccc1Cl	-	-	-	-	-	.	.	.
CCOC(=O)C=Nc1c(N)n(C)c(=O)n(C)c1=O	-	-	-	-	-	.	.	.
Cc1ccc(S(=O)(=O)NN2C(=O)/C(=C/c3ccccn3)SC2=S)cc1	-	-	-	-	-	.	.	.
C/C=C/C=C/C(=O)[C@@H]1[C@@H]([C@]2(C)OC(=O)C(C)=C2O)[C@H]2/C(=C(O)/C=C/C=C/C)C(=O)[C@]1(C)C(=O)C2(C)O (some centres not stated)	-	-	-	-	-	.	.	.
CCn1c(SCC(=O)Nc2ccc(N3CCOCC3)cc2)nnc1-c1ccco1	-	-	-	-	-	.	.	.
O=C(CSc1nc(Cc2ccccc2)nc2ccccc12)c1ccc2c(c1)OCCO2	-	-	-14	-	-	57%	-	34%
COC(=O)c1cc2sc(Cl)cc2n1CC(=O)Nc1cccc(SC)c1	-	-	-10	-	-	48%	-	32%
CCOC(=O)N1CCN(C(=O)Cc2c(C(=O)O)n(C)c3ccccc23)CC1	-	-	-	-	-	.	.	.
COc1ccc2[nH]c(CN3CCC(CO)(CCOc4ccccc4)CC3)c(C)c2c1	-	-	-	-	-	.	.	.
SMILES	KCNQ1 block	KCNQ1 act	KCNK9 inh	hERG rescue	KCNK3 inh	KCNK9 inh conf	Kir21 sel	HEK293 Tl ctr
CC(C)=CCC/C(C)=C/CNC(=O)CC1C[C@H](C(=O)N(C(C)C)C(C)C)[C@@]2(C)c3[nH]c4ccccc4c3CCN2C1=O (some centres not stated)	.	.	.	.	-	.	.	.
COc1ccc(CNC(=S)Nc2ccccc2)cc1Cl	-	-	-	-	-	.	.	.
Cc1cc(=O)c2cc(Br)ccc2n1CC(=O)NCc1ccccc1	-	-	-9.74	-	-	-	-	33.0%
CN1CCN(S(=O)(=O)c2ccc3c(c2)CC(=O)N3C)CC1	-	-	-10.1	-	-	35.0%	-	-
Cc1ccc(C)c(S(=O)(=O)Nc2ccc(O)c3ccccc23)c1	-	-	-	-	-	.	.	.
CCN(CC)C(=O)CSc1nnnn1-c1ccc(F)c(Cl)c1	-	-	-	-	-	.	.	.
CCN(CC(=O)Nc1c(F)cccc1F)C(=O)c1ccc2c(c1)OCCO2	-	-	-	-	-	.	.	.
CC1=C([N+](=O)[O-])C(c2cccc(Br)c2)C2=C(N1)c1ccccc1C2=O (configuration not stated)	10	-	-8.4	-	-	54%	-	38%
CC(=O)Nc1ccc(S(=O)(=O)Nc2ccc(-n3cnnn3)cc2)cc1	.	.	.	.	-	.	.	.
Brc1ccc(N=Nc2ccc3ccccc3n2)cc1	-	-	-10	-	-	42%	-	82%
CCC(Oc1ccccc1)C(=O)Nc1ccccc1OC (configuration not stated)	-	-	-	-	-	.	.	.
COC(=O)c1cc(CN2CCN(c3ccccc3)CC2)ccc1O	-	-	-	-	-	-	-	-
O=C(Nc1ccccc1)OCCNC1CCCCC1	.	.	.	.	-	.	.	.
S=C(c1ccc(-c2cc(Cl)ccc2Cl)o1)N1CCCCC1	-	-	-11.8	-	-	46.5%	-	41.5%
Cc1ccc(NC(=S)N(CCC(C)C)C(C)c2ccncc2)c(Cl)c1 (configuration not stated)	-	-	-	-	-	.	.	.
Cc1ccc(S(=O)(=O)N(CC(=O)N/N=C/c2ccccc2C(=O)O)c2cc(Cl)cc(Cl)c2)cc1	-	-	-	-	-	.	.	.
CC(OC(=O)c1ccccc1Br)C(=O)Nc1nc(-c2cccc([N+](=O)[O-])c2)cs1 (configuration not stated)	-	-	-	-	-	.	.	.
CCCn1c(-c2ccccc2)cc(SC)c(C#N)c1=O	-	-	-	-	-	.	.	.
C=CCOc1ccc(CN(C)Cc2nc3cc(C(F)(F)F)ccc3c(=O)[nH]2)cc1	-	-	-	-	-	-	-	-
Cc1ccc(NC(=O)C2CCCN2S(=O)(=O)c2ccc(-c3ccc(=O)[nH]n3)s2)c(C)c1 (configuration not stated)	-	-	-	-	-	.	.	.
CCOC(=O)c1cnn(-c2ccccc2)c1-n1cccc1C(=O)C(=O)Nc1ccccc1C(F)(F)F	-	-	-14	-	-	43%	-	54%
